# Source: PubChem BioAssay
# RTF Ca sens act = cardiac RTF calcium sensitivity activators, primary screen, biochemical, IANBD-TnC fluorescence, EC20 calcium. Troponin I, cardiac muscle (Homo sapiens) + Troponin T, cardiac muscle (Homo sapiens) + …. IANBD-labeled TnC RTF fluorescence at EC20 calcium; 0% EC20 calcium, 100% full calcium. activation, % at 7.2 µM. hit rate 0.24% among 340,000. AID 493008, 2010;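 active = activation above the mean over all tested compounds plus 3 SD, cut at about 30% in these data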;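 note: rise in fluorescence read as greater calcium sensitivity of cardiac thin filaments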
# UCH37 inh = inhibitors of human UCH37 deubiquitinase, primary screen, biochemical, Ub-AMC cleavage, fluorescence. hit rate 0.33% among 330,000. purified proteasome/UCH37. AID 588478, 2011. inhibition, % (concentration not given with the values);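 active = mean inhibition over replicate wells above about 20%, limit read from the data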;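 note: 0% = compound-free wells with enzyme and 100% = wells lacking proteasome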
# Target sequence (Q9Y5K5 whole entry, looked up): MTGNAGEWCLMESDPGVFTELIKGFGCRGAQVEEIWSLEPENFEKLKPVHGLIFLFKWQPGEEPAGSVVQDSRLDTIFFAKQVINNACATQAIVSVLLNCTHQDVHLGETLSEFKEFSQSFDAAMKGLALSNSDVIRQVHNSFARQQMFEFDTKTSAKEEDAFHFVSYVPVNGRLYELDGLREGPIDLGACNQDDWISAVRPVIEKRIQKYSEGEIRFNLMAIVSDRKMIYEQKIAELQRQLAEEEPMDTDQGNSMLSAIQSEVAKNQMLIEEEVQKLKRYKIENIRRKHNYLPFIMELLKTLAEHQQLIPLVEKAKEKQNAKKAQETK
#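 Material: human UCH37 enzyme supplied as purified proteasome complex / Amount: 0.15 nM proteasome as dispensed / Buffer or medium: pH 7.4 Tris-HCl (50 mM) with ovalbumin, ATP-MgCl2, DTT / Times: preincubation 30 min, reaction 25 min, room temperature / Technique: AMC fluorescence from Ub-AMC cleavage, excitation 355 nm, emission 460 nm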
# Cardiac RTF inh = cardiac RTF calcium sensitivity inhibitors, primary screen, biochemical, IANBD-TnC fluorescence, EC70 calcium; hit rate 0.12% among 340,000; AID 493244, 2011; inhibition, % at 7.15 µM; Troponin I, cardiac muscle (Homo sapiens) + Troponin T, cardiac muscle (Homo sapiens) + …; IANBD-labeled cardiac RTF, Ca2+ fluorescence;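 active = inhibition above the mean inhibition of all tested compounds plus 3 SD, cut at about 17% in these data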;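 note: assay run at fixed EC70 calcium of 1.6 mM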
# Efflux pump inh = inhibitors of Candida efflux pumps in yeast, primary screen, S. cerevisiae, Nile Red, multiplex; S. cerevisiae Candida pump triplex; inhibition, % at 10 µM; hit rate 0.44% among 330,000;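 active = plate passing quality check with inhibition over a set limit, or well fluorescence over plate mean plus 4 SD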;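 note: Nile Red retained in pooled yeast measured as flow cytometry median fluorescence; 0% = buffer negative control and 100% = Enniatin B positive control; higher means more Nile Red kept so more efflux inhibition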
# SUMO Mot1 rescue = yeast Mot1-301 growth rescue at high temperature, primary screen, SUMOylation pathway inhibitor project, S. cerevisiae, ATP luminescence, 38.5C; growth rescue, % at 18.8 µM; hit rate 1% among 320,000; S. cerevisiae Mot1-301 growth rescue; percent above DMSO median, 100 means doubled; AID 2716, 2010;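 active = every valid replicate shows activation above 250% relative to neutral control wells; inactive = the rest, any valid replicate at or below 250%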;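 note: OY570 slx delta 5 strain wells were the positive control but not used for scaling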
# ARNT TACC3 PPI = disruptors of ARNT/TACC3 protein interaction, primary screen, biochemical, AlphaScreen, single concentration | Transforming acidic coiled-coil-containing protein 3 (Homo sapiens), Q9Y6A5 | AlphaScreen His-ARNT PAS-B/GST-TACC3 binding, luminescence; TACC3 fragment carries E629A point mutation | hit rate 0.66% among 390,000 | inhibition, % at 9.99 µM;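 active = mean inhibition of replicates at least 50% and at least half of replicates each reaching 50%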;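 note: 0% = complete ARNT plus TACC3 wells and 100% = ARNT alone without TACC3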
# ARNT Alpha ctr-1 = AlphaScreen signal interference compounds, dose response, artefact control for ARNT-TACC3 interaction inhibitor project, biochemical, luminescence, cherry-pick. shares compounds with ARNT TACC3 PPI. His-ARNT PASB-GST AlphaScreen artifact counter-screen. AC50, µM (doses to about 68 µM), for inactives: top-dose activity change, negative = signal decrease. hit rate 50% among 1,200;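 active = every separate test run was called active for a drop in luminescence, with AC50 within twice the top valid dose, actives reach about 71 µM in these data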
# ARNT Alpha ctr-2 = AlphaScreen signal interference by compounds, dose response, artefact control for ARNT/TACC3 disruptor project, biochemical, dual-tagged ARNT, dry powder; shares compounds with ARNT TACC3 PPI; Dual-tagged His-ARNT PASB-GST AlphaScreen artifact counter-screen; hit rate 70% among 45; AC50, µM;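 active = luminescence drop, with half-maximal potency fitted within twice the sample's top valid dose, cut at about 70 µM in these data; inactive = the rest, including signal moving the wrong way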
# Starred values were filed as active, the others as inactive; i = inactive; . = no result given. In the library only some 2.1% were active in any assay of this set; here they are far more common.
SMILES,RTF Ca sens act,UCH37 inh,Cardiac RTF inh,Efflux pump inh,SUMO Mot1 rescue,ARNT TACC3 PPI,ARNT Alpha ctr-1,others
COC(=O)[C@H]1N[C@H]2c3ccc(C4=CCCC4)c(=O)n3C[C@H]2[C@@H]1CO,.,.,.,.,.,-1,.,
CCOC(=O)c1c(-n2c(C)cc(/C=C3\C(=O)NC(=O)N(C)C3=O)c2C)sc2c1CCCC2,-5,-30,11,0,-16,-4,.,
Oc1cccc2cccnc12,.,.,.,0,-8,.,.,
Clc1cccc(CNCCc2c[nH]c3ccccc23)c1,4,1,1,0,20,52*,-7%,
CCN(CCCl)c1cc(CN(C)C)cc(NC(=O)c2ccc(C(=O)Nc3cc(CN(C)C)cc(N(CC)CCCl)c3)cc2)c1,-8,.,-7,.,.,54*,4.3µM*,
O=C(N/N=C/c1c(O)n(CCC2=CCCCC2)c(=O)[nH]c1=O)c1ccccc1,2,-404,5,0,11,51*,-16%,
COc1cc(N2CCOCC2)ccc1C=C1C(=O)NC(=O)NC1=O,-4,.,-4,0,-15,.,.,
OC[C@@H]1[C@@H]2c3ccccc3NC[C@@H]2N1Cc1cccnc1,.,.,.,.,.,6,.,
Oc1ccc(CN2CCC3CCCCC3C2)c2cccnc12 (stereo not given),.,.,.,.,.,.,3.3µM*,
N#CC1(c2ccccc2)CCN(Cc2ccc(O)c3ncccc23)CC1,.,.,.,.,.,.,5.9µM*,
CN1C(=O)C(Cc2ccccc2)C(=O)N(C)C1=O,0,.,-15,.,.,-4,.,
CCCN1[C@@H]2c3ccc(-c4ccc(F)cc4)c(=O)n3C[C@H]1[C@H](CO)[C@H]2C(=O)OC,.,.,.,.,.,-5,.,
O=C(Nc1ccc(Cl)cc1)O/N=C(\c1ccccc1)c1ccccn1,-1,.,1,0,0,50*,-38%,
CCOC(=O)[C@@H]1[C@@H]2NC(=S)N(C)[C@@]1(COCc1ccc(OC)cc1)Oc1ccccc12,.,.,.,.,.,27,.,
CCn1nc(-c2cccnc2)nc2c(=O)n(C)c(=O)nc1-2,.,.,.,.,.,.,.,ARNT Alpha ctr-2=i
FC(F)(F)c1ccc(CNCCc2c[nH]c3ccccc23)cc1,1,1,2,0,-4,-1,.,
CC1CN(c2ccc([N+](=O)[O-])c3cccnc23)CC(C)N1 (stereo not given),3,0,7,0,7,59*,-4%,
